In brackets after ≈: the same amount, converted by molar mass.
How the values were obtained:
Escherichia coli [1] = experiment: Minimum inhibitory concentration against Escherichia coli (H560); assay type: functional
Outline: (§1)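 MICs were determined by standard microtitration against a panel of 11 bacterial strains. Aqueous stock solutions were prepared with 0.1 N sodium or potassium hydroxide.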

Escherichia coli [2] = experiment: Minimum inhibitory concentration against Escherichia coli (vogel); assay type: functional; outline: as §1
Enterobacter cloacae = experiment: Minimum inhibitory concentration against Enterobacter cloacae. (MA2446).; assay type: functional
[3] = biological target: DNA gyrase (Escherichia coli) (UniProt P0AES6+P0AES4); experiment: Concentration required for 50% inhibition of gyrase.; assay type: protein-complex assay
Outline: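 DNA gyrase inhibition: the drug concentration (µg/mL) giving 50% inhibition (I50) was recorded, along with the lowest concentration inducing gyrase-mediated DNA cleavage. Data come from duplicate experiments with ±50% reproducibility.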

Klebsiella pneumoniae = experiment: Minimum inhibitory concentration against Klebsiella pneumoniae (MGH-2); assay type: functional; outline: as §1
Pseudomonas aeruginosa = experiment: Minimum inhibitory concentration against Pseudomonas aeruginosa. (UI-18); assay type: functional; outline: as §1
Providencia rettgeri = experiment: Minimum inhibitory concentration against Providencia rettgeri. (M1771); assay type: functional; outline: as §1
Streptococcus pyogenes = experiment: Minimum inhibitory concentration against Streptococcus pyogenes (C203).; assay type: functional; outline: as §1
Staphylococcus aureus [4] = experiment: Minimum inhibitory concentration against Staphylococcus aureus (H-228).; assay type: functional; outline: as §1
Staphylococcus aureus [5] = experiment: Minimum inhibitory concentration against Staphylococcus aureus (UC76).; assay type: functional; outline: as §1
Streptococcus pneumoniae = experiment: Minimum inhibitory concentration against Streptococcus pneumoniae (SV-1).; assay type: functional; outline: as §1
Enterobacter = experiment: Minimum inhibitory concentration against gram-negative enterobacteriaceae.; assay type: functional
Outline: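 This value is the geometric mean of microtitration MICs for the Gram-negative Enterobacteriaceae strains in the 11-organism panel. Aqueous stocks were prepared in 0.1 N sodium or potassium hydroxide.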

Enterococcus faecalis = experiment: Minimum inhibitory concentration against Streptococcus faecalis (MGH-2).; assay type: functional; outline: as §1
Mus musculus [6] = experiment: In vivo activity against Pseudomonas aeruginosa (po); assay type: functional; conditions: read-out: PD50
Outline: (§2)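 Median protective dose (PD50, mg/kg) measured in acute, lethal, systemic infections in female Charles River CD-1 mice. A single dose of compound was given at the time of bacterial challenge. Aqueous stock solutions were made with 0.1 N sodium or potassium hydroxide.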

Mus musculus [7] = experiment: In vivo activity against Pseudomonas aeruginosa (sc); assay type: functional; conditions: read-out: PD50; outline: as §2
Mus musculus [8] = experiment: In vivo activity against Streptococcus pneumoniae (po); assay type: functional; conditions: read-out: PD50; outline: as §2
Mus musculus [9] = experiment: In vivo activity against Streptococcus pneumoniae (sc); assay type: functional; conditions: read-out: PD50; outline: as §2
Mus musculus [10] = experiment: In vivo activity against Streptococcus pyogenes (po); assay type: functional; conditions: read-out: PD50; outline: as §2
Mus musculus [11] = experiment: In vivo activity against Streptococcus pyogenes (sc); assay type: functional; conditions: read-out: PD50; outline: as §2
Mus musculus [12] = experiment: In vivo activity against Escherichia coli (po); assay type: functional; conditions: read-out: PD50; outline: as §2
Mus musculus [13] = experiment: In vivo activity against Escherichia coli (sc); assay type: functional; conditions: read-out: PD50; outline: as §2

Row | SMILES | MIC (Escherichia coli [1]) [µg/mL] | MIC (Escherichia coli [2]) [µg/mL] | MIC (Enterobacter cloacae) [µg/mL] | IC50 [3] [µg/mL] | MIC (Klebsiella pneumoniae) [µg/mL] | MIC (Pseudomonas aeruginosa) [µg/mL] | MIC (Providencia rettgeri) [µg/mL] | MIC (Streptococcus pyogenes) [µg/mL] | MIC (Staphylococcus aureus [4]) [µg/mL] | MIC (Staphylococcus aureus [5]) [µg/mL] | MIC (Streptococcus pneumoniae) [µg/mL] | MIC (Enterobacter) [µg/mL] | MIC (Enterococcus faecalis) [µg/mL] | ED50 (Mus musculus [6]) [mg/kg] | ED50 (Mus musculus [7]) [mg/kg] | ED50 (Mus musculus [8]) [mg/kg] | ED50 (Mus musculus [9]) [mg/kg] | ED50 (Mus musculus [10]) [mg/kg] | ED50 (Mus musculus [11]) [mg/kg] | ED50 (Mus musculus [12]) [mg/kg] | further results
1 | CCNCC1CCN(c2c(F)cc3c(=O)c(C(=O)O)cn(CC(F)(F)F)c3c2F)C1 (stereo unspecified) | 0.4 (≈ 0.923 µM) | 0.8 (≈ 1.85 µM) | 1.6 (≈ 3.69 µM) | 26 (≈ 60 µM) | 0.8 (≈ 1.85 µM) | 6.3 (≈ 14.5 µM) | 3.1 (≈ 7.15 µM) | 0.4 (≈ 0.923 µM) | 0.4 (≈ 0.923 µM) | 0.1 (≈ 0.231 µM) | 0.4 (≈ 0.923 µM) | 1.05 (≈ 2.42 µM) | 0.2 (≈ 0.461 µM) | – | – | – | – | – | – | – | –
2 | CNn1cc(C(=O)O)c(=O)c2cc(F)c(N3CCN(C)CC3)cc21 [AMIFLOXACIN] | 0.025 (≈ 0.0748 µM) | 0.1 (≈ 0.299 µM) | – | – | 0.2 (≈ 0.598 µM) | 0.8 (≈ 2.39 µM) | 0.2 (≈ 0.598 µM) | 12.5 (≈ 37.4 µM) | 1.6 (≈ 4.79 µM) | 0.4 (≈ 1.2 µM) | 12.5 (≈ 37.4 µM) | 0.1 (≈ 0.299 µM) | 3.1 (≈ 9.27 µM) | – | – | – | – | – | – | – | –
3 | CN1CCN(c2cc3c(cc2F)c(=O)c(C(=O)O)cn3-c2ccc(F)cc2)CC1 [DIFLOXACIN] | 0.05 (≈ 0.125 µM) | 0.4 (≈ 1 µM) | 0.8 (≈ 2 µM) | – | 0.4 (≈ 1 µM) | 0.8 (≈ 2 µM) | 1.6 (≈ 4.01 µM) | 1.6 (≈ 4.01 µM) | 1.6 (≈ 4.01 µM) | 0.4 (≈ 1 µM) | 1.6 (≈ 4.01 µM) | 0.4 (≈ 1 µM) | 3.1 (≈ 7.76 µM) | 14 | 14 | 16 | 13 | 7 | 7 | 2 | ED50 (Mus musculus [13]): 2 mg/kg
4 | CCNCC1CCN(c2c(F)cc3c(=O)c(C(=O)O)cn(C)c3c2F)C1 (stereo unspecified) | 0.1 (≈ 0.274 µM) | 0.4 (≈ 1.09 µM) | 1.6 (≈ 4.38 µM) | 7.5 (≈ 20.5 µM) | 0.4 (≈ 1.09 µM) | 1.6 (≈ 4.38 µM) | 1.6 (≈ 4.38 µM) | 0.4 (≈ 1.09 µM) | 1.6 (≈ 4.38 µM) | 0.2 (≈ 0.547 µM) | 0.4 (≈ 1.09 µM) | 0.53 (≈ 1.45 µM) | 1.6 (≈ 4.38 µM) | – | – | – | – | – | – | – | –
5 | CCNCC1CCN(c2c(F)cc3c(=O)c(C(=O)O)cn(NC)c3c2F)C1 (stereo unspecified) | 0.2 (≈ 0.526 µM) | 0.2 (≈ 0.526 µM) | 0.2 (≈ 0.526 µM) | 27 (≈ 71 µM) | 0.2 (≈ 0.526 µM) | 0.8 (≈ 2.1 µM) | 1.6 (≈ 4.21 µM) | 0.2 (≈ 0.526 µM) | 0.4 (≈ 1.05 µM) | 0.2 (≈ 0.526 µM) | 0.1 (≈ 0.263 µM) | 0.3 (≈ 0.789 µM) | 0.4 (≈ 1.05 µM) | – | – | – | – | – | – | – | –
6 | CCNCC1CCN(c2c(F)cc3c(=O)c(C(=O)O)cn(C4CC4)c3c2F)C1 (stereo unspecified) [PD-117558] | 0.013 (≈ 0.0332 µM) | 0.05 (≈ 0.128 µM) | 0.1 (≈ 0.255 µM) | 1.4 (≈ 3.58 µM) | 0.05 (≈ 0.128 µM) | 0.4 (≈ 1.02 µM) | 0.2 (≈ 0.511 µM) | 0.025 (≈ 0.0639 µM) | 0.05 (≈ 0.128 µM) | 0.006 (≈ 0.0153 µM) | 0.025 (≈ 0.0639 µM) | 0.06 (≈ 0.153 µM) | 0.025 (≈ 0.0639 µM) | 40 | 13 | 3 | 2 | 2 | 0.5 | 4 | ED50 (Mus musculus [13]): 1 mg/kg

Reference: ChEMBL document CHEMBL1124223, “1-Substituted 7-[3-[(ethylamino)methyl]-1-pyrrolidinyl]-6,8- difluoro-1,4-dihydro-4-oxo-3-quinolinecarboxylic acids. New quantitative structure-activity relationships at N1 for the quinolone antibacterials” (1988)
